Screening data (PubChem)
Only some compounds are listed: those with a hit (about 12% of all), similar ones and a draw of the others.
Wee1 stabilizer: blocks degradation of human Wee1 kinase; hit rate 1.2% among 220,000; reporter increase, % at 5 µM; HeLa Luc-Wee1K328M stability, luciferase luminescence; 100% = proteasome inhibitor MG132 effect; P30291; AID 1321;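 active = activation above the mean of all tested compounds plus 3 SD, set per screening run, cut at about 8.8% in these data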;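 note: cells exposed to compound for 20 h before luminescence read; 0% = DMSO alone and 100% = MG132 at 30 µM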
Arbovirus inh: arbovirus infection inhibition; arbovirus infection cell-based antiviral screen; hit rate 0.37% among 200,000; AID 1251; inhibition, % at 10 µM; in the data active = inhibition above about 30%
L major viab: reduces viability of Leishmania major promastigotes; hit rate 9% among 200,000; resazurin fluorescence viability; AID 1063; inhibition, % at 10 µM;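 note: promastigotes grown with compound for 44 hours at 28 °C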
CHOP inh: inhibitors of CHOP induction in ER stress response | CHO-K1 CHOP-promoter luciferase, tunicamycin-induced, 15-18 h | inhibition, % at 10 µM | hit rate 3.8% among 220,000 | AID 2732;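 active = compounds that reduced the stress-induced luciferase reporter signal by more than about 70% of percent inhibition, limit read from the data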;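 note: 0% = tunicamycin plus vehicle and 100% = wells without tunicamycin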
PKD1 inh: inhibitors of human PKD1 kinase; hit rate 0.056% among 200,000; AID 797; inhibition, % (test concentration not listed); Q15139; PKD1 kinase fluorescence polarization assay
Target sequence (Q15139 whole entry, looked up): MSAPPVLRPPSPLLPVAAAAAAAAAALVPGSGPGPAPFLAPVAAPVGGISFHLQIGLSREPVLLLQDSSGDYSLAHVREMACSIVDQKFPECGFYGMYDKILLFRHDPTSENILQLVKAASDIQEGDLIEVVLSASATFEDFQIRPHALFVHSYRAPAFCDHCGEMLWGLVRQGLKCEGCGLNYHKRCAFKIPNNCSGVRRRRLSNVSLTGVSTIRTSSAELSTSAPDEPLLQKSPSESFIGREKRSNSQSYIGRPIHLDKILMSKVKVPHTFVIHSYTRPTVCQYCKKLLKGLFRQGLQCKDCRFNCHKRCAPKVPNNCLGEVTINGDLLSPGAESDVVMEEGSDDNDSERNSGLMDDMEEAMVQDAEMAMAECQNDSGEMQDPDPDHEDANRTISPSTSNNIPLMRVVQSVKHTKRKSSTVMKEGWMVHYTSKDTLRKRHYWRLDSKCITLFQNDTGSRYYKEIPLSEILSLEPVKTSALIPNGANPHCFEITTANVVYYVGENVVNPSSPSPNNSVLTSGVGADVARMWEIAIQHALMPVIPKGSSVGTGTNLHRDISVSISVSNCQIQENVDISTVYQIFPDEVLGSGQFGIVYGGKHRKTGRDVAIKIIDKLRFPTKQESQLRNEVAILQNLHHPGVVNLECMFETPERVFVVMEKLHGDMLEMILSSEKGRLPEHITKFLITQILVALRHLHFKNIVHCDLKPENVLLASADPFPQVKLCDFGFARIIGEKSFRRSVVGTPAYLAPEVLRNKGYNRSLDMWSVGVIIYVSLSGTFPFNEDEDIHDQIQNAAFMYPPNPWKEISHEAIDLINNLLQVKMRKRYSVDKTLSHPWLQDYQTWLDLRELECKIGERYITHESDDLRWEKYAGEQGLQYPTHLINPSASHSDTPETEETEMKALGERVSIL
Rad51 HR inh: Rad51 (human) homologous recombination inhibition. hRad51 DNA strand exchange, fluorescence dequenching. inhibition, % at 10 µM. hit rate 0.085% among 200,000;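 active = inhibition above 40% at the single screening dose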;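 note: 0% = DMSO control wells and 100% = blanks with heterologous ssDNA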
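Test system: preformed human Rad51 ssDNA filaments; also added: Donor/quencher-labelled 47-bp dsDNA substrate; doses: 10 µM final, single point; times: 37 °C 15-min filament assembly, 30-min compound preincubation, 15-min exchange; detection: FRET fluorescence dequenching, excitation 485 nm, emission 520 nm; read-out basis: Fluorescence-based percent inhibition, control- and blank-normalised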
Numbers without * were called inactive; . = no result given. Cut-off read from the data, not from the text of the source, unless noted: active = inhibition above about 50%; inactive = the rest.

SMILES	Wee1 stabilizer	Arbovirus inh	L major viab	CHOP inh	PKD1 inh	Rad51 HR inh
CC(C)C(NC(=O)c1ccc(F)cc1)C(=O)NCC1CCCO1 (configuration not stated)	-2	.	.	2	.	.
CCOC(=O)N1CCN(C(=O)C2CCC(C(=O)N3CCN(C(=O)OCC)CC3)CC2)CC1 (configuration not stated)	9.5*	.	-6	.	-5	.
CC(C)(C)NC(=O)C(c1ccc(O)cc1)N(C(=O)CCC(=O)Nc1nccs1)c1ccc(F)cc1 (configuration not stated)	-2	3	-9	-1	-8	1
C/C(N)=C(/C#N)C(=O)COC(=O)[C@@H](NC(=O)c1ccccc1Cl)C(C)C	3	18	-7	7	-5	-6
COc1ccc(CN=C2NC(=O)CC(C(=O)Nc3ccc([N+](=O)[O-])cc3C)S2)cc1 (configuration not stated)	1	-9	86*	19	-6	-1
O=S(=O)(NC(=NCc1ccccc1)c1ccc(F)cc1)c1ccc(Cl)cc1	3	3	20	21	-10	-7
COc1ccc(N2CCN(C(=O)CCn3nnc4ccccc43)CC2)cc1	1	-1	89*	-12	2	-6
O=S(=O)(c1cnccc1N1CCN(/N=C/c2ccccc2)CC1)N1CCCCC1	1	-5	50*	40	-13	11
Cc1ccsc1/C=C1/NC(=O)N(Cc2ccc(F)cc2)C1=O	-4	3	1	30	-3	-2
Cc1ncsc1C(=O)Nc1nc2c(s1)CCCC2	3	-4	1	1	4	-4
CCCCCc1ccc(OCCCC[n+]2cccc(C)c2)c(CCCCC)c1	2	-35	101*	89*	2	1
Cc1nnc(SCC(=O)Nc2cc(C(C)(C)C)nn2-c2ccccc2)s1	1	2	49	35	-8	-1
O=C(/C=C/c1ccc2ccccc2n1)N1CCN(S(=O)(=O)c2ccccc2F)CC1	-1	.	.	70*	.	-2
O=c1[nH]c(C2CC2)nc2sc3c(c12)CCCC3	-1	-4	11	23	-4	.
COc1cccc(NC(=O)c2cc(-c3cccnc3)nc3c(Cl)cccc23)c1	1	-10	6	55	6	45*
CCOc1cc(/C=N/NC(=O)CN2CCOCC2)ccc1OCc1ccccc1	0	-2	6	26	-9	2
O=C(/C=C/c1ccccc1)NC(=S)Nc1ccccc1C(=O)NC1CCCCC1	0	12	100*	45	7	2
Cc1cccc(OCC(=O)NCC(=O)N/N=C/c2c(C)[nH]c3ccccc23)c1	3	.	.	6	.	4
COc1ccc(C(=O)c2ccccc2)c(OCC(=O)NC2CC2)c1	-3	-9	-4	12	-3	2
COc1cc(/C=C/c2c([N+](=O)[O-])c(=O)n(C)c(=O)n2C)cc(OC)c1OC	-2	14	79*	5	-1	-1
CC(C)NC(=O)NC(=O)COC(=O)C1(C)CC1(Cl)Cl (configuration not stated)	0	5	-3	0	-6	6
Cc1cc(C(=O)CCl)c(C)n1-c1c(C)n(C)n(-c2ccccc2)c1=O	-3	-7	67*	-152	2	-1
CSc1cccc(NC(=O)C2CCCN(S(=O)(=O)c3ccc(F)cc3)C2)c1 (configuration not stated)	-1	-9	14	41	2	-5
COc1cc(C(=O)Nc2nc(-c3ccc(Cl)cc3)c(C)s2)ccc1OCC(=O)Nc1ccc(F)cc1	-1	-35	-3	77*	-1	2
Cc1ccc(Cl)cc1NC(=S)N(CCN(C)C)C(C)c1ccccn1 (configuration not stated)	0	11	17	-6	-4	31
SMILES	Wee1 stabilizer	Arbovirus inh	L major viab	CHOP inh	PKD1 inh	Rad51 HR inh
Cc1cccn2c(=O)c3cc(C(N)=S)c(=N)n(CCCOC(C)C)c3nc12	15*	-15	87*	1	6	-3
Cc1ccc(S(=O)(=O)NN/C(=N/S(=O)(=O)c2ccccc2)c2ccccc2)cc1	2	4	-9	7	-5	12
CCOC(=O)C1CCN(C(=O)c2c(C)oc3c2C(=O)c2ccccc2C3=O)CC1	-1	-33	100*	-32	-5	5
CN(c1ccccc1)S(=O)(=O)c1cccc(NC(=O)c2cc(=O)c3ccccc3o2)c1	1	-1	80*	31	-5	29
COC(=O)c1ccc(CSc2nc3ccc(C)cc3[nH]2)o1	-2	-1	87*	-4	0	.
c1ccc(CN2CCN(c3nc(-c4ccccn4)nc4ccccc34)CC2)cc1	-1	-12	100*	-24	7	-1
O=C(CN1CCC(NC(=O)c2ccco2)CC1)Nc1ccccc1[N+](=O)[O-]	-3	6	-1	17	4	-6
CC(C)Oc1ccc(CCN=C(N)N=C(N)N)cc1Cl	-5	-1	81*	-1	-7	-16
CCc1ccc(CSc2nccn2-c2ccccc2)cc1	0	-5	-1	72*	-9	-2
Cc1cccc(Nc2nc(NCc3ccco3)c3ccccc3n2)c1	-1	-35	100*	69	19	-6
Nn1c(SCC(=O)N2CCc3ccccc3C2)nnc1-c1cccs1	-2	0	1	15	-5	-1
Cc1cc(C)n(CC(=O)N2c3ccccc3Sc3ccccc32)n1	-1	-4	61*	-4	-2	6
O=C(N/N=C/c1cccc([N+](=O)[O-])c1)c1cc2ccccc2o1	-2	-10	-3	95*	-4	-8
COc1cccc(C2CC(c3cccs3)=NN2S(C)(=O)=O)c1OC (configuration not stated)	-3	0	-4	19	1	-5
COc1ccccc1C(CC(=O)Nc1ccc(Cl)cc1)c1ccc(OC(C)C)cc1 (configuration not stated)	-1	-7	32	42	-10	0
COc1ccc(OC)c(S(=O)(=O)Nc2cc(C(=O)O)ccc2N2CC3CC(C2)c2cccc(=O)n2C3)c1 (configuration not stated)	1	1	3	-2	0	-3
CNS(=O)(=O)c1cccc(C(=O)OCC(=O)Nc2ccccc2OC(F)F)c1	-1	6	-9	39	1	5
O=C(Cn1ncc2c1-c1ccccc1OC2)N1CCN(Cc2ccc3c(c2)OCO3)CC1	0	-5	-5	77*	-2	3
CN1/C(=C\C(=O)C(F)F)C(C)(C)c2ccccc21	-2	-2	0	41	-9	8
O=[N+]([O-])c1ccc(NCCCNS(=O)(=O)c2ccccc2)c(Cl)c1	-1	24	64*	33	-2	-5
CCOC(=O)c1cnc(-n2nc(C)cc2C)nc1NCc1ccc2c(c1)OCO2	2	2	8	87*	-11	-8
C=CCc1ccc(OCC(O)CN2CCCCC2)c(OC)c1 (configuration not stated)	1	-1	78*	2	-19	-2
